This note sets out measurements from ChEMBL document CHEMBL4028805, “Phenylthiazole Antibacterial Agents Targeting Cell Wall Synthesis Exhibit Potent Activity in Vitro and in Vivo against Vancomycin-Resistant Enterococci” (J Med Chem, 2017).

Each structure is given as a SMILES string. pEC50: −log10 of the molar value. In brackets after ≈: the same amount, converted by molar mass. Activity calls are given as the source filed them.

Data set [1] concerns Escherichia coli. The experiment in a line: Antibacterial activity against Escherichia coli O157:H7 ATCC 35150 after 18 to 22 hrs in absence of colistin by broth microdilution method. Format: functional.
A further data set deals with Enterobacter cloacae. The experiment in a line: Antibacterial activity against Enterobacter cloacae BAA-1154 after 18 to 22 hrs in absence of colistin by broth microdilution method. Format: functional.
Data set [2] relates to Escherichia coli. Description: Antibacterial activity against Escherichia coli 1411 after 18 to 22 hrs in absence of colistin by broth microdilution method. In kind it is functional. The essentials: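 Broth microdilution per CLSI guidelines. Gram-negatives grown in TSB. Each strain tested alone and again with colistin at ¼ × MIC to permeabilize the outer membrane. Plates incubated at 37 °C for 18–22 h. MIC read as the lowest concentration showing no visible growth.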

In data set [3] the test system is Enterococcus faecium. Description: Antibacterial activity against vancomycin-resistant Enterococcus faecium clinical isolates after 18 to 22 hrs by broth microdilution method. In kind it is functional. In short, it runs like this: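 CLSI broth microdilution against panels of enterococcal isolates. E. faecalis grown in TSB, E. faecium in BHI, 37 °C for 18–22 h. MIC is the lowest concentration without visible growth. MIC50 is the value inhibiting 50% of isolates in each group.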

The subject of another data set is HRT-18 cell line. Description: Cytotoxicity against human HRT18 cells assessed as reduction in cell viability up to 20 ug/ml after 2 hrs by MTS assay. In kind it is cell-based. Particulars: hrt-18, 2 h. The essentials: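 HRT-18 cells maintained in RPMI-1640 with 10% fetal horse serum at 37 °C, 5% CO2. Exposed to 5, 10, 20 or 40 μg/mL for 2 or 24 h, then MTS added and absorbance read at 490 nm. Viability expressed relative to untreated cells, n ≥ 3, one-way ANOVA with Dunnett's test.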

Data set [4] concerns Enterococcus faecalis. The experiment in a line: Antibacterial activity against vancomycin-resistant Enterococcus faecalis ATCC 51299 assessed as ratio of MIC after and before 6 serial passages measured after 18 hrs by broth microdillution method. In kind it is functional. In short, it runs like this: (§1)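 Multi-step selection over 14 passages in two weeks. McFarland 0.5 inoculum diluted 1:300 in TSB (E. faecalis) or BHI (E. faecium) to 1 × 10^5 CFU/mL. Each passage reinoculated at ~5 × 10^5 CFU/mL from the sub-inhibitory well of the previous plate. Compounds serially diluted in triplicate, incubated ≥18 h at 37 °C, MIC read visually. Resistance defined as >4-fold MIC rise.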

Data set [5] deals with Enterococcus faecium. Description: Antibacterial activity against vancomycin-resistant Enterococcus faecium ATCC HM-968 after 14 serial passages measured after 18 hrs by broth microdillution method. In kind it is functional. In short, it runs like this: as §1
Data set [6] deals with Escherichia coli. The experiment in a line: Antibacterial activity against tolC deficient Escherichia coli assessed as formation of misshapen cells at 25 ug/ml after 2 hrs in presence of sucrose by FM4-64/DAPI/SYTOX Green staining-based deconvolution microscopic analysis. In kind it is functional.
Data set [7] deals with Bacillus subtilis. Description: Antibacterial activity against Bacillus subtilis assessed as cell lysis at 5 times MIC after 30 mins by sytox green staining-based deconvolution microscopic analysis. Format: functional. The essentials:
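B. subtilis grown in LB at 37 °C to OD600 ~0.2 and treated, with or without MSM for osmotic stabilization, for 30 min or 2 h. Stained with FM 4-64 (1 μg/mL), DAPI (1 μg/mL) and SYTOX Green (1 μg/mL) to score permeability. Examined by deconvolution and phase-contrast microscopy.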

Data set [8] has as its system Bacillus subtilis. Description: Antibacterial activity against Bacillus subtilis assessed as misshapen cells at 5 times MIC after 2 hrs in presence of methylsulfonyl methane by phase contrast microscopic analysis. Format: functional. The essentials: (§2)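 B. subtilis grown in LB at 37 °C to OD600 ~0.2, then treated at 5 × MIC with MSM for osmotic stabilisation. At 2 h, stained with FM 4-64 (1 μg/mL), DAPI (1 μg/mL) and SYTOX Green (1 μg/mL). Imaged by deconvolution fluorescence and phase contrast microscopy.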

For data set [9], the system named is Bacillus subtilis. Description: Antibacterial activity against Bacillus subtilis assessed as pool of membranes at 5 times MIC after 2 hrs in presence of methylsulfonyl methane by phase contrast microscopic analysis. Format: functional. In short, it runs like this: as §2
A short description of data set [10]: Induction of proton motive force collapse in Escherichia coli inverted membrane vesicle in presence of ATP-driven PMF generation system by ACMA-based fluorescence assay. Format: functional, cell membranes. The essentials: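 E. coli inverted membrane vesicles (0.1 mg/mL membrane protein) with 2 μM ACMA and 0.5 mM ATP or succinate, in 10 mM HEPES-KOH, 5 mM MgSO4, 100 mM KCl, pH 7.5. Proton gradient followed by ACMA fluorescence (ex 410/em 480 nm). EC50 taken from dose-response curves. CCCP used as reference uncoupler.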

The test system of data set [11] is Enterococcus faecalis. Description: Potentiation of gentamicin-induced antibacterial activity against Enterococcus faecalis ATCC 51299 assessed as gentamicin MIC preincubated for 30 mins followed by gentamicin addition measured after 18 to 21 hrs. In kind it is functional. The essentials:
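Enterococcal suspensions at 5×10^5 CFU/mL preincubated with compound at ½ × MIC for 30 min at room temperature.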

Data set [12] deals with Enterococcus faecalis. Description: Synergistic antimicrobial activity against Enterococcus faecalis ATCC 51299 after 20 hrs in presence of ampicillin by checkerboard assay. In kind it is functional. In short, it runs like this:
(§3)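 Checkerboard in TSB with a starting inoculum of 1×10^5 CFU/mL. Compound and antibiotic diluted from 2× or 4× MIC along perpendicular axes. Incubated 20 h at 37 °C. ΣFIC calculated: ≤0.5 synergy, >0.5 to <2 additive, 2–4 indifference, >4 antagonism.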

The test system of data set [13] is Enterococcus faecalis. The experiment in a line: Synergistic antimicrobial activity against Enterococcus faecalis ATCC 51299 after 20 hrs in presence of doxycycline by checkerboard assay. In kind it is functional. The essentials: as §3
For data set [14], the system named is Enterococcus faecalis. Description: Synergistic antimicrobial activity against Enterococcus faecalis ATCC 51299 after 20 hrs in presence of ciprofloxacin by checkerboard assay. In kind it is functional. In short, it runs like this: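 Checkerboard assay. McFarland 0.5 suspension diluted in TSB to 1 × 10^5 CFU/mL. Compound diluted along one plate axis and antibiotic along the other, each starting at 2× or 4× MIC. Incubated 20 h at 37 °C, MIC read as no visible growth. Synergy defined as ΣFIC ≤0.5, additive >0.5 to <2, indifferent 2–4, antagonistic >4.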

Data set [15] deals with Enterococcus faecalis. The experiment in a line: Synergistic antimicrobial activity against Enterococcus faecalis ATCC 49532 after 20 hrs in presence of ciprofloxacin by checkerboard assay. In kind it is functional. The essentials:
as §3

In data set [16] the test system is Enterococcus faecalis. Description: Synergistic antimicrobial activity against Enterococcus faecalis ATCC 49533 after 20 hrs in presence of ciprofloxacin by checkerboard assay. Format: functional. In short, it runs like this:
as §3

In data set [17] the test system is Enterococcus faecalis. Description: Antibacterial activity against vancomycin-resistant Enterococcus faecalis HM-201 infected in Caenorhabditis elegans AU37 assessed as reduction in bacterial burden at 20 ug/ml after 18 hrs by CFU-based […] analysis relative to control. In kind it is functional. On the set-up: scale not given: the % may be the effect or the level left. The essentials: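 C. elegans AU37 adults infected on an E. faecalis HM-201 lawn for 2 h, washed in M9, 20–25 worms per well. Treated in triplicate with 20 μg/mL, with water as negative control. Worms washed, lysed with silicon carbide by vortexing, diluted serially and plated on TSA with 50 μg/mL gentamicin. CFU counted after 18 h at 37 °C and expressed as % reduction versus untreated worms.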

The subject of data set [18] is Escherichia coli. The experiment in a line: Antibacterial activity against tolC deficient Escherichia coli assessed as formation of spheroplasts at 25 ug/ml after 2 hrs by FM4-64/DAPI/SYTOX green staining-based deconvolution microscopic analysis. In kind it is functional.

As for `CCCCc1ccc(-c2nc(C)c(/C(C)=N/NC(=N)N)s2)cc1`, the MIC against Escherichia coli [1] is 16 µg/mL (≈ 48.6 µM); in the data set on Enterobacter cloacae, 64 µg/mL (≈ 194 µM); against Escherichia coli [2], 64 µg/mL (≈ 194 µM). For the same compound, in the data set with Enterococcus faecium [3], the MIC50 came out at 2 µg/mL (≈ 6.07 µM). The figures for the Activity entry in the data set with HRT-18 cell line, in the data set with Bacillus subtilis [7] and in the data set on Enterococcus faecalis [17] were “Non-Toxic”, 95% and 89%, respectively. The Ratio with Enterococcus faecalis [4] is 1. For the same compound, the outcome in the data set on Enterococcus faecium [5], in the data set on Escherichia coli [6], in the data set on Bacillus subtilis [8], in the data set with Bacillus subtilis [9] and in the data set on Escherichia coli [18] was Active. In data set [10], the pEC50 is 4.92. Moreover, in the data set with Enterococcus faecalis [11], the outcome was inactive. The “fractional inhibitory concentration index (FICI)” value in the data set with Enterococcus faecalis [12] is given as 3; in the data set with Enterococcus faecalis [13], 2; in the data set with Enterococcus faecalis [14], 0.5; in the data set on Enterococcus faecalis [15], 0.63 - 1; in the data set on Enterococcus faecalis [16], 0.63 - 1.
